Laboratory results: ChEMBL document CHEMBL1152541, “Staurosporine tethered peptide ligands that target cAMP-dependent protein kinase (PKA): optimization and selectivity profiling” (Bioorg Med Chem, 2009)
*1 amine or outer side, *2 acyl side, *3 side chain or, on linkers, in order; H or OH if unused. Where a SMILES comes first, the peptide text is derived from it. Bridges are numbered along the chain shown (N, C = ends). [ ]: non-standard residue; d: D form. The star is where a group is joined. Staurosporine = CO[C@@H]1[C@H](N(C)*)C[C@H]2O[C@]1(C)n1c3ccccc3c3c4c(c5c6ccccc6n2c5c31)C(=O)NC4; Suc = O=C(CCC(=O)[*:2])[*:1]; Dap = NC[C@H](N)C(=O)O; βAla = NCCC(=O)O

Key:
[1] = molecular target: Proto-oncogene tyrosine-protein kinase Src (Homo sapiens) (UniProt P12931); test: Binding affinity to human SRC at 500 nM by cell-based competition binding assay relative to control in presence of DTT
Sequence of Proto-oncogene tyrosine-protein kinase Src (Homo sapiens) (P12931 2-536 limits assumed): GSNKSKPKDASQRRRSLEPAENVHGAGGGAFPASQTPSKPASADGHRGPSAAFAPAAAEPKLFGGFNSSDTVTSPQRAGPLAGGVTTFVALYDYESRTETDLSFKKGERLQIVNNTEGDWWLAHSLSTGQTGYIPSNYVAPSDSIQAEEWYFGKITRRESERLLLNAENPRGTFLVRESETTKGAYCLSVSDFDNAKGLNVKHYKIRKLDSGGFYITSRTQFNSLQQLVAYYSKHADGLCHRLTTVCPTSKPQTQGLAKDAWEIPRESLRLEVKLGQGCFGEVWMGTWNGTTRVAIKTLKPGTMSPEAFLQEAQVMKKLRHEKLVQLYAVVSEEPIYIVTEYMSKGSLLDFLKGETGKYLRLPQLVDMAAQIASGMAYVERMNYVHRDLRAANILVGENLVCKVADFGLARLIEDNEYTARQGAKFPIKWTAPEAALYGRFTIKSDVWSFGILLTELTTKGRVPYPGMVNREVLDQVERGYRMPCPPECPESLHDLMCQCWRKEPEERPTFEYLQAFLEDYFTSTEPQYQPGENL

[2] = molecular target: T1, NUAK family SNF1-like kinase 2 (Homo sapiens) (UniProt Q9H093); test: Binding affinity to human SNARK at 500 nM by cell-based competition binding assay relative to control in presence of DTT
T1 sequence (whole entry): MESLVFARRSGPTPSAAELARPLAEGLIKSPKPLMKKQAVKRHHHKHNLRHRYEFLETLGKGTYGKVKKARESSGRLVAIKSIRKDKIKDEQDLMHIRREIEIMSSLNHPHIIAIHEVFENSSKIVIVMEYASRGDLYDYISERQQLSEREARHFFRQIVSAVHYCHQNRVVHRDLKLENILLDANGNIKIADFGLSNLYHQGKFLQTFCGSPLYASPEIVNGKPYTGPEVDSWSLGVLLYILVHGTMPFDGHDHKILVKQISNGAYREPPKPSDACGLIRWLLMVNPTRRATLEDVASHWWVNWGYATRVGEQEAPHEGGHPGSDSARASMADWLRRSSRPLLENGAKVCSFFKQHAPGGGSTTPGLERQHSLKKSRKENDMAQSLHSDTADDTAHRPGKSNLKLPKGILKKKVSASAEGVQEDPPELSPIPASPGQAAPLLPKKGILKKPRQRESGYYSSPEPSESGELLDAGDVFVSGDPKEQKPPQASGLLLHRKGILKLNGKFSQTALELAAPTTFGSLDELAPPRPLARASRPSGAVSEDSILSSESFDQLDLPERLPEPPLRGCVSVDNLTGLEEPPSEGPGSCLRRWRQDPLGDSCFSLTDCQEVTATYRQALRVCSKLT

[3] = molecular target: T2, Tyrosine-protein kinase JAK3 (Homo sapiens) (UniProt P52333); test: Binding affinity to human JAK3 kinase domain 2 at 200 nM by cell-based competition binding assay relative to control in presence of DTT
T2 sequence (whole entry): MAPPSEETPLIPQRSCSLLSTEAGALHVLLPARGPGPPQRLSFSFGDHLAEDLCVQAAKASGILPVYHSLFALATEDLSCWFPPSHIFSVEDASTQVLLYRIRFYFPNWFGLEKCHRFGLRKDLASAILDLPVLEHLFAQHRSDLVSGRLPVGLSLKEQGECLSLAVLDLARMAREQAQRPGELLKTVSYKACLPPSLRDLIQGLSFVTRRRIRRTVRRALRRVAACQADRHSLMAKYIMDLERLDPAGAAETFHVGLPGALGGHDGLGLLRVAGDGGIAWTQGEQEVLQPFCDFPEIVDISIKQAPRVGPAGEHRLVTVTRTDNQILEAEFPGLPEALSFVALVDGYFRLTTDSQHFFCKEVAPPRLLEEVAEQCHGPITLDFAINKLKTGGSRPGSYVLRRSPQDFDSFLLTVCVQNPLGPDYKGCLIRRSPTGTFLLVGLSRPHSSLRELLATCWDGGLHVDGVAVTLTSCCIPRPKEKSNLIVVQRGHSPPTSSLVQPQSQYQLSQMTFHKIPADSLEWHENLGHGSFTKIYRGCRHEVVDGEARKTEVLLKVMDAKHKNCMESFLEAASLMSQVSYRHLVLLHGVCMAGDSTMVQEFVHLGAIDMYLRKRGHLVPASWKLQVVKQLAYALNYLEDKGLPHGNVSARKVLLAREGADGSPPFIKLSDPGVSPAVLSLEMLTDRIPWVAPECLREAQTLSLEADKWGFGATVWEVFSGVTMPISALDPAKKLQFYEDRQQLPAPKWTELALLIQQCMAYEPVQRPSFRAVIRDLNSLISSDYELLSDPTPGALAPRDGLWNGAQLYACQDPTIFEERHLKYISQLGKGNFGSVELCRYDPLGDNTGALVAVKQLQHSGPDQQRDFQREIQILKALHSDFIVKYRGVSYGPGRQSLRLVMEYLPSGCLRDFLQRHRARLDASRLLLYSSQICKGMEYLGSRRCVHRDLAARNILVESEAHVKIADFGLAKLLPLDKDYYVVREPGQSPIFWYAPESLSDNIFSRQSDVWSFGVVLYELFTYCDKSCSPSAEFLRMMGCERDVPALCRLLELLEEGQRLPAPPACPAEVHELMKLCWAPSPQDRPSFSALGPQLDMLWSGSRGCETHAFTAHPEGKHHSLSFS
Method in brief: (§1)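 Competition binding screen (Ambit) across a panel of 90 kinases, scoring test ligand displacement of each kinase's binding relative to control. The screen ran under reducing conditions with 7.5 mM DTT.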

[4] = molecular target: Serine/threonine-protein kinase B-raf (Homo sapiens) (UniProt P15056); test: Binding affinity to human BRAF at 200 nM by cell-based competition binding assay relative to control in presence of DTT
Sequence of Serine/threonine-protein kinase B-raf (Homo sapiens) (P15056 whole entry): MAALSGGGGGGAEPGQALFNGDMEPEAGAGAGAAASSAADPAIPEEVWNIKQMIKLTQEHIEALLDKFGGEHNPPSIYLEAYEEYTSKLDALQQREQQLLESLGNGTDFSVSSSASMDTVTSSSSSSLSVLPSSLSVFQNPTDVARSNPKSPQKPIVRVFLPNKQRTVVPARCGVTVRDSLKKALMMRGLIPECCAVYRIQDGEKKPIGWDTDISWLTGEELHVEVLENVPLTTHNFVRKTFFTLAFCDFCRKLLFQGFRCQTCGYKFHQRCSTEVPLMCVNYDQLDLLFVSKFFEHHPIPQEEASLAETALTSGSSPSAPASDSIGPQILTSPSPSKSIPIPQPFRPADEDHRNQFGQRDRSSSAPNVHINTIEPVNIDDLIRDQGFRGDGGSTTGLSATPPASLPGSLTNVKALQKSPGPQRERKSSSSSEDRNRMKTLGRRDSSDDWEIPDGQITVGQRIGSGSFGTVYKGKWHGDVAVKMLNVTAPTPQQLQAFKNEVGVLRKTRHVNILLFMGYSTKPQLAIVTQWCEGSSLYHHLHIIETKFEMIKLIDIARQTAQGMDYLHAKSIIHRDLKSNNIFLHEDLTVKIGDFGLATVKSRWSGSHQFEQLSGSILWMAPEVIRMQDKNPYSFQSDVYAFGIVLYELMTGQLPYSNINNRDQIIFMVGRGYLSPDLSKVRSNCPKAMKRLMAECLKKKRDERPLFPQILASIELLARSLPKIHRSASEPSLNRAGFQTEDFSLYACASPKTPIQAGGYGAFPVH
Method in brief: (§2)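 Kinase binding profiling ran on a commercial (Ambit) competitive binding screen against a panel of 90 kinases. The screen used reducing conditions with 7.5 mM DTT. To withstand the DTT, the bivalent ligand was tested as its amide isostere, with the disulfide replaced. A staurosporine derivative carrying a 3 β-alanine linker was run as the reference compound.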

[5] = molecular target: T3, Activin receptor type-1B (Homo sapiens) (UniProt P36896); test: Binding affinity to human ACVR1B at 200 nM by cell-based competition binding assay relative to control in presence of DTT; method in brief: as §2
T3 sequence (whole entry): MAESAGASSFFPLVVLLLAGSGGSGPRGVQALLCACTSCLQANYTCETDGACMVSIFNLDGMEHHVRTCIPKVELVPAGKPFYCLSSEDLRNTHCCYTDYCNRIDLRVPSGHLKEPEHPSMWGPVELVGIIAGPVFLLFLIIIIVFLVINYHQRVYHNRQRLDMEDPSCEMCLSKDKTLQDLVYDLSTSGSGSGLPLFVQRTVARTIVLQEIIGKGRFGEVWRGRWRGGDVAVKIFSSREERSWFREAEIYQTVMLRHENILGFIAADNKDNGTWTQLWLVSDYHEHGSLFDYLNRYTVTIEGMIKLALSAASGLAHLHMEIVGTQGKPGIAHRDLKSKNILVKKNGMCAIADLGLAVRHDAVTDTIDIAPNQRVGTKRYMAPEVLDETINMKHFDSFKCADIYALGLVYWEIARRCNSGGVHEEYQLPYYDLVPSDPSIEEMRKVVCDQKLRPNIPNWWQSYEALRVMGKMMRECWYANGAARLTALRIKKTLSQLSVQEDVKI

[6] = tested on: Tyrosine-protein kinase ABL1 (Homo sapiens), P00519 [T315I]; test: Binding affinity to human ABL1 T315I mutant at 50 nM by cell-based competition binding assay relative to control in presence of DTT; method in brief: as §2
[7] = molecular target: T2, Tyrosine-protein kinase JAK3 (Homo sapiens); test: Binding affinity to human JAK3 kinase domain 2 at 50 nM by cell-based competition binding assay relative to control in presence of DTT; method in brief: as §1
[8] = molecular target: Tyrosine-protein kinase receptor UFO (Homo sapiens) (UniProt P30530); test: Binding affinity to human AXL at 50 nM by cell-based competition binding assay relative to control in presence of DTT; method in brief: as §2
Sequence of Tyrosine-protein kinase receptor UFO (Homo sapiens) (P30530 whole entry): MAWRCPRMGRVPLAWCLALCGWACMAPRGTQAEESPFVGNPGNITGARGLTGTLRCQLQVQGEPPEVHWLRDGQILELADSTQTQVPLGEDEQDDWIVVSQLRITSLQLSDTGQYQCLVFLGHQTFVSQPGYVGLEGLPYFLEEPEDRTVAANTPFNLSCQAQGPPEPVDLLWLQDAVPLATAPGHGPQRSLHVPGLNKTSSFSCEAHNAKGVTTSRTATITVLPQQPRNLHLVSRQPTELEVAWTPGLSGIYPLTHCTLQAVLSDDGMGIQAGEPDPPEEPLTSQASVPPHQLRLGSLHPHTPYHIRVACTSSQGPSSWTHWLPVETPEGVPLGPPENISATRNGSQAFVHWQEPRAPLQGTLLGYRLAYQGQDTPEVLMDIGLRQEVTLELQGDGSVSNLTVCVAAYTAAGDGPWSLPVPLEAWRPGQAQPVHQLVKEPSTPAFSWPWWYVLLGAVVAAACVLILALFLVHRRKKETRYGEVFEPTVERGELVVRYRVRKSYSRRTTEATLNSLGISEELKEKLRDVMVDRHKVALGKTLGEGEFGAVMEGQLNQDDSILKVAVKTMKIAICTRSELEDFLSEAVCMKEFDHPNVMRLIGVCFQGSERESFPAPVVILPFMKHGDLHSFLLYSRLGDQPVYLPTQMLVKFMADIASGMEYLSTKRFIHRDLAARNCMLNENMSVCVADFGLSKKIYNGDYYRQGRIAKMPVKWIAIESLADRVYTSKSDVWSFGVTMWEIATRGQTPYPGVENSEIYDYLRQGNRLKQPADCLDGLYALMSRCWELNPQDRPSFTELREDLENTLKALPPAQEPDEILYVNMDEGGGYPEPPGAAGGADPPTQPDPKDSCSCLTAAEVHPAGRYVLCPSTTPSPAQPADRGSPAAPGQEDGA

Structure (SMILES): CO[C@@H]1[C@H](N(C)C(=O)CCC(=O)NCCC(=O)NCCC(=O)NCCC(N)=O)C[C@H]2O[C@]1(C)n1c3ccccc3c3c4c(c5c6ccccc6n2c5c31)C(=O)NC4
- Activity [1]: 72%
- Activity [2]: 3.2%

Structure (SMILES): CO[C@@H]1[C@H](N(C)C(=O)CCC(=O)NCCC(=O)NCCC(=O)NCCC(=O)NCCC(=O)NCCC(=O)NCCC(=O)NCCC(=O)N[C@H]2CSSC[C@@H](C(=O)NCC(N)=O)NC(=O)CNC(=O)[C@H](Cc3ccccc3)NC(=O)[C@H](C(C)C)NC(=O)[C@H](CCCNC(=N)N)NC(=O)[C@H](Cc3ccccc3)NC(=O)[C@H](C(C)C)NC2=O)C[C@H]2O[C@]1(C)n1c3ccccc3c3c4c(c5c6ccccc6n2c5c31)C(=O)NC4 ({Staurosporine-Suc-βAla-βAla-βAla-βAla-βAla-βAla-βAla}-CVFRVFGCG-NH2; disulfide 1-8)
- Activity [3]: 4.6%
- Activity [4]: 100%
- Activity [5]: 95%

Structure (SMILES): CO[C@@H]1[C@H](N(C)C(=O)CCC(=O)NCCC(=O)NCCC(=O)NCCC(=O)NCCC(=O)NCCC(=O)NCCC(=O)NCCC(=O)N[C@H]2CNC(=O)C[C@@H](C(N)=O)NC(=O)CNC(=O)[C@H](Cc3ccccc3)NC(=O)[C@H](C(C)C)NC(=O)[C@H](CCCNC(=N)N)NC(=O)[C@H](Cc3ccccc3)NC(=O)[C@H](C(C)C)NC2=O)C[C@H]2O[C@]1(C)n1c3ccccc3c3c4c(c5c6ccccc6n2c5c31)C(=O)NC4 ({Staurosporine-Suc-βAla-βAla-βAla-βAla-βAla-βAla-βAla}-[Dap]VFRVFGD-NH2; lactam 1-8)
- Activity [6]: 100%
- Activity [7]: 16%
- Activity [8]: 81%
